Assay outcomes from PubChem BioAssay.
INS promoter inh = TRM-6 insulin promoter activity inhibition; TRM-6 cells (human fetal islet line), insulin promoter-eGFP reporter, imaging; reporter expression induced with tamoxifen; inhibition, % at 2 µM; hit rate 0.9% among 130,000; AID 1273;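 active means inhibition above the mean plus 3 SD, with well images judged a real hit on visual review, cut at about 60% in these data, passing the limit was not always enough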
Ins promoter up = MIN6 insulin promoter up-regulation; MIN6 insulin promoter-GFP reporter, high-content imaging; hits give high values; z-score at 5 µM; hit rate 0.3% among 190,000; AID 1625;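 active means z-score above 3 at 5 µM with at least 500 cells counted in the well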
NPY1 pot ag = human NPY-Y1 potentiation or agonism, primary screen; activation, % at 3.6 µM; NPY-Y1 expressing cells, potentiator/agonist activation; AID 1304; P25929; hit rate 0.37% among 220,000; in the data active means activation above about 33%, passing the limit was not always enough;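 further: cells stimulated with NPY at EC10 then isoproterenol at EC100; 0% = low agonist plus stimulus and 100% = saturating agonist plus stimulus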
Target sequence (P25929 whole entry, looked up): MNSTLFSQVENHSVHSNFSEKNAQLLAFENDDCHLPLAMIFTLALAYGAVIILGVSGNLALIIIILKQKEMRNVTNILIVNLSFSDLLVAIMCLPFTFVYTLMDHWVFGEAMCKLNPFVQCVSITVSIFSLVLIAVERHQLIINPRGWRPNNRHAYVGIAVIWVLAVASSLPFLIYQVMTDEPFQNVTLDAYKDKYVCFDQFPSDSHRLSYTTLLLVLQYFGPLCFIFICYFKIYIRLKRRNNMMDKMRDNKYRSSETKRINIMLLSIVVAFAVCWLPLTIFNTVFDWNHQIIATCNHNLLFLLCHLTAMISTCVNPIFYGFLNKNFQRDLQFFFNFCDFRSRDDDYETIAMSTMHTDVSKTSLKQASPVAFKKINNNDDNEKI
NPY-Y1 antag = antagonists of human neuropeptide Y receptor Y1; HEK293-CNG Y1 cells, membrane potential fluorescence; NPY at EC95, then isoproterenol; AID 1040; P25929; inhibition, % at 3.6 µM; hit rate 1% among 200,000;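 active means inhibition above the campaign mean inhibition of all tested compounds plus 3 SD, cut at about 20% in these data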;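 further: 0% = DMSO wells given NPY plus isoproterenol and 100% = isoproterenol alone without NPY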
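material = HEK293 cells with Y1 receptor plus CNG channel | also added = NPY 25 nM then isoproterenol 1 µM plus Ro 20-1724 25 µM | schedule = dye 3 h, compound 60 min room temperature, stimulation 45 min | measured by = membrane potential fluorescence | benchmarks = high control isoproterenol alone, low control NPY with isoproterenol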
NPY-Y2 PAM-ag = potentiators or agonists of human neuropeptide Y receptor Y2 | hit rate 0.45% among 220,000 | activation, % at 3.6 µM | P49146 | cells expressing NPY-Y2, potentiator/agonist read-out | AID 1359; in the data active means activation above about 27%;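 further: cells stimulated with NPY near EC25 plus isoproterenol at EC100; 0% = vehicle plus submaximal agonist and 100% = vehicle plus saturating agonist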
Target sequence (P49146 whole entry, looked up): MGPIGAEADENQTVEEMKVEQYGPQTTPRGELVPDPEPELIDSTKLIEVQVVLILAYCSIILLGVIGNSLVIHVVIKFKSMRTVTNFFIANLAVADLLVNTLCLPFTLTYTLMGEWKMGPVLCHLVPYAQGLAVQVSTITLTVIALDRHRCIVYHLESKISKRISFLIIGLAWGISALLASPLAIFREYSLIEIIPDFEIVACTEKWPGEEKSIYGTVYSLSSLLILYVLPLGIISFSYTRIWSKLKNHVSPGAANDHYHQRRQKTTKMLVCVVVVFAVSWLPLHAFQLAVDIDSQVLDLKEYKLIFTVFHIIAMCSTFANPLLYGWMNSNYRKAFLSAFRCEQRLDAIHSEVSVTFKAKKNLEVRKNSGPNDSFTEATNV
NPY-Y2 antag = NPY-Y2 (human) receptor antagonism. inhibition, % at 2.7 µM. hit rate 0.99% among 140,000. AID 793. NPY-Y2 expressing cells, antagonist mode. P49146; in the data active means inhibition above about 17%;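 further: 0% = vehicle with agonist challenge and 100% = reference antagonist with challenge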
NPY-Y2 pot conf = confirmation of human NPY-Y2 receptor potentiators or agonists; shares compounds with NPY-Y2 PAM-ag; cell-based NPY-Y2 potentiator/agonist assay; activation, % at 3.6 µM; hit rate 20% among 450; in the data active means activation above about 33%
NPY-Y1 potentiator = counter-screen for NPY-Y2 potentiators or agonists: NPY-Y1 potentiators or agonists | shares compounds with NPY-Y2 PAM-ag | hit rate 20% among 450 | activation, % at 3.6 µM | Y1 HEK293-CNG cells, membrane potential fluorescence; in the data active means activation above about 45%;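 further: cells stimulated with submaximal NPY then isoproterenol with phosphodiesterase inhibitor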
NPY-Y1 agonist 2 = human NPY-Y1 agonism as NPY-Y2 potentiator counter-screen; hit rate 37% among 450; activation, % at 3.6 µM; HEK293 Y1-CNGC, membrane potential fluorescence; shares compounds with NPY-Y2 PAM-ag;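 active means activation above the mean of DMSO-only control wells plus 3 SD, cut at about 18% in these data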;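 further: cells stimulated with 1 µM isoproterenol plus the PDE inhibitor Ro 20-1724; 0% = isoproterenol with DMSO and no NPY and 100% = 40 nM NPY; Y1 agonists lower the membrane potential dye signal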
CNGC inhibitor = counter-screen for NPY-Y2 potentiators: inhibitors of CNG channel activity. shares compounds with NPY-Y2 PAM-ag. HEK293-CNG parental, isoproterenol cAMP, membrane potential fluorescence. inhibition, % at 3.6 µM. hit rate 32% among 450. AID 1703;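 active means inhibition above the control-well mean plus 3 SD of those wells, cut at about 22% in these data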;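 further: 0% = DMSO with isoproterenol and 100% = DMSO without isoproterenol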
NPY-Y2 ag 2 = activates human NPY-Y2 receptor in potentiator counter-screen. activation, % at 3.6 µM. AID 1710. shares compounds with NPY-Y2 PAM-ag. hit rate 56% among 450. HEK293 Y2/CNGC cells, membrane potential fluorescence, agonist mode;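 active means activation above the mean of solvent-only control wells plus 3 SD, cut at about 10% in these data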;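 further: cells stimulated by isoproterenol with no NPY added so direct agonism is tested; 0% = DMSO with isoproterenol alone and 100% = NPY at EC100 plus isoproterenol; agonism lowers probe fluorescence through less cAMP and CNG channel opening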
* hit, by the source's call. Shown are actives, neighbours in structure and some others; about 2.5% of the full set was active somewhere.

Screening CNC(=O)CCc1[nH]c2ccccc2c1Sc1ccccc1 returned INS promoter inh 42, Ins promoter up 1.1, NPY1 pot ag 6, NPY-Y1 antag 2, NPY-Y2 PAM-ag 26*, NPY-Y2 antag -1, NPY-Y2 pot conf 12, NPY-Y1 potentiator 21, NPY-Y1 agonist 2 14, CNGC inhibitor 14 and NPY-Y2 ag 2 23*.
COc1cc2c(cc1OC)-c1cc(Nc3ccc4c(c3)OCCO4)nc(=O)n1CC2 was read as INS promoter inh -24, Ins promoter up -0.1, NPY1 pot ag -28, NPY-Y1 antag 10, NPY-Y2 PAM-ag -22 and NPY-Y2 antag 12.
`Cc1ccc(/C=N/NC(=O)CNC(=O)c2ccc(S(=O)(=O)N3CCCC3)cc2)o1` gave INS promoter inh 33, Ins promoter up 0.98, NPY1 pot ag 28, NPY-Y1 antag -2, NPY-Y2 PAM-ag 84*, NPY-Y2 pot conf -4, NPY-Y1 potentiator -1, NPY-Y1 agonist 2 -11, CNGC inhibitor 0 and NPY-Y2 ag 2 -6.
For COc1ccc(NS(=O)(=O)c2cc([N+](=O)[O-])ccc2N/N=C\c2c(C)[nH]c3ccccc23)cc1 the results were NPY1 pot ag 13, NPY-Y1 antag 1, NPY-Y2 PAM-ag -4 and NPY-Y2 antag 1.
For O=C1/C(=C/c2ccc(O)c(O)c2)SC(=S)N1Nc1ccccc1 the results were Ins promoter up 0.51, NPY1 pot ag 31, NPY-Y1 antag -9, NPY-Y2 PAM-ag 39*, NPY-Y2 pot conf 34*, NPY-Y1 potentiator 41, NPY-Y1 agonist 2 25*, CNGC inhibitor 18 and NPY-Y2 ag 2 28*.
`Cc1nn(Cc2ccc(F)cc2)c(C)c1NC(=O)c1cnn2c1NC(c1ccccc1)CC2C(F)(F)F` (configuration not stated) gave INS promoter inh 7, Ins promoter up 0.22, NPY1 pot ag 36, NPY-Y1 antag -8, NPY-Y2 PAM-ag 34*, NPY-Y2 antag -3, NPY-Y2 pot conf 21, NPY-Y1 potentiator 28, NPY-Y1 agonist 2 19*, CNGC inhibitor 22* and NPY-Y2 ag 2 27*.
`CN1CCN(S(=O)(=O)c2ccc(Oc3ccc(F)c(Cl)c3)nc2)CC1` gave INS promoter inh 5, Ins promoter up -0.24, NPY1 pot ag 26, NPY-Y1 antag 4, NPY-Y2 PAM-ag 96*, NPY-Y2 pot conf -1, NPY-Y1 potentiator -7, NPY-Y1 agonist 2 -1, CNGC inhibitor -2 and NPY-Y2 ag 2 -9.
Screening COc1ccc(C2(C(=O)N3CCOCC3)CCOCC2)cc1OC returned INS promoter inh 9, Ins promoter up 0.01, NPY1 pot ag 12, NPY-Y1 antag 0, NPY-Y2 PAM-ag -4 and NPY-Y2 antag 3.
For COc1ccc(C2C(C(=O)Nc3ccc4c(c3)OCCO4)c3ccccc3C(=O)N2C)cc1 (configuration not stated) the results were INS promoter inh -10, Ins promoter up 0.51, NPY1 pot ag -29, NPY-Y1 antag 6, NPY-Y2 PAM-ag 3 and NPY-Y2 antag 3.
For O=C(Nc1ccc(F)cc1)NC1CCCCC1 the results were INS promoter inh -400, Ins promoter up 0.11, NPY1 pot ag -11, NPY-Y1 antag 2, NPY-Y2 PAM-ag 99*, NPY-Y2 antag 1, NPY-Y2 pot conf -5, NPY-Y1 potentiator -3, NPY-Y1 agonist 2 -6, CNGC inhibitor -8 and NPY-Y2 ag 2 -11.
For CC(C)C(=O)Nc1ccc(N2CCN(c3ccc(F)cc3)CC2)cc1 the results were Ins promoter up -0.22, NPY1 pot ag -2, NPY-Y1 antag 16, NPY-Y2 PAM-ag 31*, NPY-Y2 pot conf 1, NPY-Y1 potentiator 13, NPY-Y1 agonist 2 3, CNGC inhibitor 4 and NPY-Y2 ag 2 -3.
`CCOC(=O)CC(NC(=O)CCc1c(C)nc2ncnn2c1C)c1ccc(C)cc1` (configuration not stated) gave INS promoter inh -53, Ins promoter up -0.67, NPY1 pot ag 18, NPY-Y1 antag 3 and NPY-Y2 PAM-ag 7.
O=C(Nc1cccc(S(=O)(=O)Nc2ccc(Cl)cc2)c1)c1ccc(Cl)nc1 was read as Ins promoter up -0.43, NPY1 pot ag 1, NPY-Y1 antag 6, NPY-Y2 PAM-ag 46*, NPY-Y2 antag -2, NPY-Y2 pot conf 11, NPY-Y1 potentiator -16, NPY-Y1 agonist 2 -21, CNGC inhibitor 1 and NPY-Y2 ag 2 3.
`CC(=O)Nc1ccc(S(=O)(=O)N2CCC(n3cnc4cc(F)ccc43)CC2)cc1` gave Ins promoter up -0.16, NPY1 pot ag 10, NPY-Y1 antag 2, NPY-Y2 PAM-ag 35*, NPY-Y2 antag 0, NPY-Y2 pot conf 8, NPY-Y1 potentiator 7, NPY-Y1 agonist 2 4, CNGC inhibitor 4 and NPY-Y2 ag 2 -5.
CCC(C)N(C)C1CCN(C(=S)Nc2cccc(OC)c2)CC1 (configuration not stated) was read as INS promoter inh 12, Ins promoter up -0.01, NPY1 pot ag 0, NPY-Y1 antag -2, NPY-Y2 PAM-ag 82*, NPY-Y2 pot conf -3, NPY-Y1 potentiator 3, NPY-Y1 agonist 2 -4, CNGC inhibitor 3 and NPY-Y2 ag 2 8.
O=[N+]([O-])c1ccc(Nc2c3ccccc3nc3ccccc23)cc1 was read as INS promoter inh 40, Ins promoter up -0.84, NPY1 pot ag 25, NPY-Y1 antag -5, NPY-Y2 PAM-ag 31*, NPY-Y2 pot conf 47*, NPY-Y1 potentiator 54*, NPY-Y1 agonist 2 36*, CNGC inhibitor 41* and NPY-Y2 ag 2 45*.
`O=C(CCCC(=O)NCc1ccc(F)cc1)NCc1ccc(F)cc1` gave Ins promoter up -0.05, NPY1 pot ag 8, NPY-Y1 antag 7 and NPY-Y2 PAM-ag 1.
`Cc1[nH]c2ccccc2c1/C=N/NC(=O)c1cccc(S(=O)(=O)Nc2ccccc2Cl)c1` gave Ins promoter up 1.2, NPY1 pot ag -11, NPY-Y1 antag -2, NPY-Y2 PAM-ag 12 and NPY-Y2 antag 0.
`O=C(Nc1cc(S(=O)(=O)N2CCCCC2)ccc1Cl)c1ccccc1NS(=O)(=O)c1ccc(F)cc1` gave INS promoter inh inactive, Ins promoter up -2, NPY1 pot ag -59, NPY-Y1 antag 6, NPY-Y2 PAM-ag 42*, NPY-Y2 antag 3, NPY-Y2 pot conf 30, NPY-Y1 potentiator 5, NPY-Y1 agonist 2 0, CNGC inhibitor 14 and NPY-Y2 ag 2 19*.
